# High-throughput results from PubChem.
# Sampled rows, rich in hits. Any-hit rate of the full collection: about 9.4%.
# Lmaj promast: reduces viability of Leishmania major promastigotes; resazurin fluorescence viability; 200,000 tested, 9% active; inhibition, % at 10 µM; AID 1063; in the data active = inhibition above about 50%;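 note: promastigotes grown with compound for 44 hours at 28 °C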
# Mdm2-MdmX inh: human Mdm2/MdmX binding inhibition | O15151+Q00987 | SaOS-2 split-luciferase Mdm2/MdmX complementation, luminescence | inhibition, % at 8 µM | 330,000 tested, 3% active | AID 485346;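 active = inhibition of at least 50% at 8 µM in the primary screen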
# Target sequence (O15151 whole entry, looked up): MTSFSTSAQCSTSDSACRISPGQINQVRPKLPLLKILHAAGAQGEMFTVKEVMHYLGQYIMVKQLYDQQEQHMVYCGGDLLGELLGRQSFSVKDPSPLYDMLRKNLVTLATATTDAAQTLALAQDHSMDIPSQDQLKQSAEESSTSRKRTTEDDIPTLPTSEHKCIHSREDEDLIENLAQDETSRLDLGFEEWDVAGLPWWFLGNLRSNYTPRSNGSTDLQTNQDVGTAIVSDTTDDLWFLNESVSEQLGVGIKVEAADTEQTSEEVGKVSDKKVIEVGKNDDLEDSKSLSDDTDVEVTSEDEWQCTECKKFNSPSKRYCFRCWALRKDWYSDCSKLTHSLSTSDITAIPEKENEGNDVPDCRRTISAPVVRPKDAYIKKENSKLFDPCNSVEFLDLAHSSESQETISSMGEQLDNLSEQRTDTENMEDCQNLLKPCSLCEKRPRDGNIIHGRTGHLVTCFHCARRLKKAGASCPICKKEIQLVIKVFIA
# Target sequence (Q00987 whole entry, looked up): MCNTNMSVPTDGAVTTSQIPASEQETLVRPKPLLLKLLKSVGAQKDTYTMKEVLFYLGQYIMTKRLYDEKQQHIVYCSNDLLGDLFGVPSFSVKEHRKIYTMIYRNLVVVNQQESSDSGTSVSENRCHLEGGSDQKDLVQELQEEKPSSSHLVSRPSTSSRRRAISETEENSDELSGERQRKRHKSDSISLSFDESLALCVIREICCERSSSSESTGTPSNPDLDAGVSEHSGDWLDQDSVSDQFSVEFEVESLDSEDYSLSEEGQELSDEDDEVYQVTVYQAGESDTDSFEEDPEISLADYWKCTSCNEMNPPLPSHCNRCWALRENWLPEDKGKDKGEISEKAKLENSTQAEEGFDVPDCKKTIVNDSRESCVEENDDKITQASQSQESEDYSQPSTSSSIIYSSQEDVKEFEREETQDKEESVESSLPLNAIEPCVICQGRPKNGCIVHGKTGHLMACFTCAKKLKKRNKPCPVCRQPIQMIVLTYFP
# Beta cell apopt: beta cell apoptosis inhibition; 300,000 tested, 0.8% active; AID 435005; protection from apoptosis, % (concentration not given with the values); INS-1E cytokine-induced death, ATP luminescence, 48 h; percent of positive-control rescue, neutral wells zero;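 active = Every replicate reaches about 75%, or at least half do and their mean reaches it too, limit read from the data; inconclusive = At least half of replicates reach the limit but their mean does not; inactive = Under half of replicates reach the limit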;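 note: higher means more ATP so stronger rescue from cytokine killing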
# T cruzi repl: blocks replication of Trypanosoma cruzi | T. cruzi beta-gal in NIH3T3, luminescence, 90 h | inhibition, % (concentration not given with the values) | 300,000 tested, 1.4% active;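 active = mean inhibition across valid replicates above about 55%, limit read from the data; inconclusive = mean below that limit but half or more replicates reach it; inactive = mean below it, under half of replicates reach it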;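 note: signal also drops with host cell toxicity which is not excluded here; higher percent means less beta-gal luminescence so fewer parasites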
#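 Assay system: NIH/3T3 host cells with β-galactosidase reporter T. cruzi; input: 5,000 host fibroblasts per well; compound: single 50 nL compound addition per well in DMSO; timing: ≥90 h infection period, 3 h prior cell attachment; measured by: GalScreen β-gal luminescence, detergent lysis, 60 min; evaluation: percent inhibition of parasite-derived β-gal signal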
# SKKanGAS inh: SKKanGAS growth inhibition; 300,000 tested, 1.3% active; inhibition, % at 7.5 µM; S. pyogenes SKKanGAS, kanamycin growth, BacTiter-Glo, 6 h; AID 1662;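 active = mean replicate score, as percent of positive control median, at least 50; inconclusive = mean below 50 but one replicate at or above 50; inactive = mean and every replicate below 50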;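 note: strain carries kanamycin resistance gene driven by streptokinase promoter and grows in 40 µg/ml kanamycin; loss of luminescence reflects streptokinase promoter inhibition or plain growth inhibition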
# CSC inhib: blocks cancer stem cells | 300,000 tested, 1.1% active | cancer stem cell-like cells viability, luminescence | inhibition, % at 7.5 µM; in the data active = inhibition above about 75%; inconclusive = no clear call, values can overlap the other calls; tested in HMLE shEcad cells
# Mdm2 MdmX conf: confirmation of human Mdm2/MdmX interaction inhibitors; 10,000 tested, 55% active; Mdm2-MdmX binding, luminescent assay; shares compounds with Mdm2-MdmX inh; inhibition, % at 8 µM; AID 489028; in the data active = inhibition above about 40%
# Full FLuc ctr: counter-screen for Mdm2/MdmX inhibitors: full-length luciferase; inhibition, % at 8 µM; 6,200 tested, 77% active; shares compounds with Mdm2-MdmX inh; SaOS-2 full-length luciferase counterscreen, luminescence;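 active = mean inhibition at 8 µM reaching about 37%, which flags the compound as non-specific, limit read from the data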;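 note: p53-null SaOS-2 cells with luciferase driven by a doxycycline-inducible promoter; compound on cells about two nights before reading with doxycycline added after day one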
# Hits are given with their value; 0 = inactive; ? = inconclusive; - = no result given.
SMILES,Lmaj promast,Mdm2-MdmX inh,Beta cell apopt,T cruzi repl,SKKanGAS inh,CSC inhib,Mdm2 MdmX conf,Full FLuc ctr
Cn1c(=O)[nH]c(=O)c2c1nc(N1CCN(c3ccccc3)CC1)n2CCSc1ncccn1,0,54,0,0,0,-,0,-
Cc1cccc(NC(=O)COC(=O)c2cccc3c2C(=O)c2ccccc2C3=O)c1C,0,0,0,0,0,0,-,-
CCOC(=O)C(C)(C)N(Cc1cccc(C)c1)S(=O)(=O)c1ccc(Cl)c([N+](=O)[O-])c1,86,57,0,0,0,0,0,-
COc1cc(/C=N/Nc2nc(-c3ccc(S(=O)(=O)N(C)C)cc3)cs2)ccc1O,-,82.4,0,0,0,0,56.4,81.3
COc1cc2c(cc1OC)C(c1ccccc1)CC2=O (stereo not given),-,0,0,0,0,0,-,-
O=C1CCCC(=O)C1C(=O)C1CCN(S(=O)(=O)c2ccccc2)CC1,0,0,0,0,0,0,-,-
Cc1ccc(NS(=O)(=O)c2cc(-c3n[nH]c(=O)c4ccccc34)ccc2C)cc1,0,64.0,0,0,0,0,65.7,50.2
COc1ccc(CCC(=O)OCC(=O)Nc2ccccc2)cc1,-,0,0,0,0,0,-,-
C[C@@H]1CN([C@@H](C)CO)C(=O)Cc2cc(NC(=O)Nc3cccc4ccccc34)ccc2O[C@@H]1CN(C)Cc1ccc(C(F)(F)F)cc1,-,65,0,-,-,0,0,-
O=C(/C=C/c1ccccc1)/C=C/c1ccccc1,100,95,0,0,0,?,0,-
C(=N\Nc1nncc2ccccc12)/c1ccccn1,-,79,98,0,0,0,79,0
CCn1c(=O)c(C(=O)NCCCO)c(O)c2ccccc21,0,79,0,0,0,0,41,58
CC(=O)NC1=NN(C(C)=O)C(C)(c2ccccc2)S1 (stereo not given),0,60,-,0,0,-,53,53
O=C(CSc1ccccc1)Nc1ccc2sccc2c1,-,0,0,0,0,0,-,-
C=CCn1cnc2c(c1=O)c1nc3ccccc3nc1n2/N=C/c1cc(OC)c(OC)c(OC)c1,100,86,102,0,0,0,75,65
Cc1c(CCOC(=O)CC23CC4CC(CC(C)(C4)C2)C3)sc[n+]1CC(=O)c1ccccc1,92,54,0,0,0,100,0,-
CN1C(C(=O)Nc2ccc(OC(F)(F)F)cc2)=CC(c2cccs2)=NS1(=O)=O,-,58,0,0,0,0,0,48
Cc1ccccc1-c1nn(-c2ccc(F)cc2F)cc1CNC1CC1,0,0,0,0,0,-,-,-
COc1ccccc1N(CC(=O)NC1CCCC1)S(=O)(=O)c1cccc(C(F)(F)F)c1,-,0,-,-,-,-,-,-
CS(=O)(=O)c1ccc2nc(NC(=O)CCS(=O)(=O)c3ccccc3)sc2c1,-,77.8,0,0,0,0,73.2,84.4
CCc1ccc(OCC(=O)NNC(=S)NC(=O)C2CC2)c(Br)c1,-,0,0,-,-,0,-,-
CC(/C=N\NC(=O)c1cccnc1)c1ccccc1 (stereo not given),0,0,0,0,0,0,-,-
CS(=O)(=O)N(CC(=O)N1CCN(Cc2ccccc2)CC1)c1ccccc1Br,-,0,0,0,0,0,-,-
O=C(CCS(=O)(=O)c1ccc(Cl)cc1)Nc1nc(-c2ccncc2)cs1,-,96.6,0,0,0,0,55.5,0
CC1(C)Oc2ccc3ccc(=O)oc3c2/C(=C/NNC(N)=O)C1=O,-,0,0,0,0,0,-,-
SMILES,Lmaj promast,Mdm2-MdmX inh,Beta cell apopt,T cruzi repl,SKKanGAS inh,CSC inhib,Mdm2 MdmX conf,Full FLuc ctr
N#CCC1c2ccccc2CCN1C(=O)Nc1ccc(Cl)cc1 (stereo not given),0,0,0,0,0,0,-,-
N/C(=N\OC(=O)c1cccc2ccccc12)c1ccc(Br)cc1,0,98,0,0,0,0,80,94
Cc1cc(C2=NNC(=NC3CC3)SC2)c(C)n1Cc1ccco1,0,-,0,-,-,0,-,-
COc1ccc(/C=N/NC(=O)c2cccc([N+](=O)[O-])c2)cc1OC,0,0,0,0,0,0,-,-
Cn1c(CNC(=O)CNC(=O)c2cccc(Cl)c2)cc(=O)n(C)c1=O,-,0,0,0,0,0,-,-
N/C(=N\OC(=O)c1ccc(Cl)c([N+](=O)[O-])c1)c1ccccc1,-,65,0,0,0,0,0,-
CCCc1nnc(NC(=O)CCS(=O)(=O)Cc2ccccc2)s1,-,57,0,0,0,0,0,-
